In the RNAGym collection of RNA variant scans (doi:10.1101/gad.245936.114):
Variants at the floor of the assay were thinned out.

B1: tRNA (parent)
chain: CUCUCGGUAGCCAAGUUGGUUUAAGGCGCAAGACUUUAAUUUAUCACUACGAAAUCUUGAGAUCGGGCGUUCGACUCGCCCCCGGGAGAUUUUUUCCUCGAGCAA

Variants of: B1
Test: nonsense suppression (GFP-seq) (ratio to wild type); higher = more function; SUP4oc tRNA, yeast GFP reporter sort-seq
Summary of the method: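 Sorted GFP/RFP bins of yeast were each Illumina-sequenced with a phred ≥30 cutoff; the cells held a genome-integrated ochre-suppressor tRNA variant from a library with ~3% random mutations, a galactose-driven GFP ochre reporter, and RFP. Culture was in raffinose/galactose medium containing 80 mg/L adenine. Nonsense suppression, termed GFPSEQ, is the median GFP/RFP of the bins weighted by each variant's estimated cell share per bin, relative to the unmutated parent tRNA, for variants reaching ≥100 reads and ≥30 cells.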

Row | Variant | nonsense suppression
1 | U4C A30U | 0.0792
2 | U20G G26C | ≤ 0.026
3 | G18C C29U G85A G88A | ≤ 0.026
4 | U57A G67U U76C | ≤ 0.026
5 | A23C C82G | ≤ 0.026
6 | G28U G61U | 0.191
7 | G18A A54U | ≤ 0.026
8 | U20C G86C | ≤ 0.026
9 | C11G A24U A62C C68G | ≤ 0.026
10 | A13U U16C U63G | 0.18
11 | G15A C75A | 0.854
12 | C5A G78U | 0.0303
13 | C34A U55C G66A | ≤ 0.026
14 | G10U C12G A31U G32U C68G | ≤ 0.026
15 | C5U C11A U21G A87U | ≤ 0.026
16 | C11G C12U G61C | ≤ 0.026
17 | G19U A24G A87G | ≤ 0.026
18 | U55A C56A C64A U70C | ≤ 0.026
19 | C3U A54C | 0.079
20 | G6C U57C G65A G67A A74C G78C | ≤ 0.026
21 | A31U C64U C72U | ≤ 0.026
22 | A24C U71A G78C C80A A87U | ≤ 0.026
23 | U20C U76C | 0.228
24 | A24C G78A | 0.112

Row | Variant | nonsense suppression
25 | A9G U63A | 0.836
26 | A9G G10U C80U A87C | ≤ 0.026
27 | U22C A33G G59A | ≤ 0.026
28 | U16A A24C | 0.872
29 | C5U C12G A13G C29A | ≤ 0.026
30 | C5A G15A A33G | ≤ 0.026
31 | G84A A87G | 0.157
32 | A24U A60G | 0.0422
33 | U4A A54U | 0.191
34 | C1A G10U G61A A62C G73C | ≤ 0.026
35 | A24C U71C | 0.0704
36 | A14U G61A | 0.0341
37 | U76A A87G | 0.0534
38 | A23C U57C | ≤ 0.026
39 | C3U U21A | 0.196
40 | U17G A30U | 0.0613
41 | G15U U20C | 0.0275
42 | U4C G7U | 0.202
43 | A24U A87G | 0.147
44 | U4G A14U G26A | ≤ 0.026
45 | A24G A31G | 0.0322
46 | U16G C83U | 0.223
47 | C27A C34G A60U C77U | ≤ 0.026
48 | G6U C82A A87U | ≤ 0.026

Row | Variant | nonsense suppression
49 | G25A G59C U63C | ≤ 0.026
50 | C11A G61A | 0.22
51 | U21G U63G | 0.0367
52 | A31U U63G | 0.0763
53 | U8C U63A | 0.0619
54 | U20C U55C | 0.0996
55 | G78A A87U | 0.032
56 | G19C A23C C56G G85U | ≤ 0.026
57 | U58A A74G G88A | ≤ 0.026
58 | A33G U76C | 0.0419
59 | G10U A31G | ≤ 0.026
60 | A30U U76G | 0.0538
61 | U17C A30G | 0.326
62 | C56G G78C | ≤ 0.026
63 | U22C A30C G32U C82G | ≤ 0.026
64 | A13G C56G U71G | ≤ 0.026
65 | G61A A87G | 0.197
66 | U2C G88A | ≤ 0.026
67 | G19C U71C | ≤ 0.026
68 | U55A U76A G86A | ≤ 0.026
69 | U2G C3U C27G G66A U70C | ≤ 0.026
70 | U2G C11A A74C G84C | ≤ 0.026
71 | A60C A74G | 0.0424
72 | G61C U71C | 0.061

Row | Variant | nonsense suppression
73 | A9G U71C | 0.0266
74 | A23U G65A | ≤ 0.026
75 | U21G A54U C75U | 1.23
76 | G7A U20G | ≤ 0.026
77 | U4C C34A | 0.0274
78 | A23U A60G | 0.0537
79 | U16G A30G C64G | ≤ 0.026
80 | C72A G85C | ≤ 0.026
81 | A13U G67A | 0.0502
82 | U2C U21C | 0.203
83 | G7A A60G | 0.053
84 | A9G A30U | 0.163
85 | G78A C81G | 0.0732
86 | C1U G7A | ≤ 0.026
87 | A13U C81G | 0.0578
88 | U2C U4C A13G | 0.205
89 | A30G C77U | ≤ 0.026
90 | U20A G85U | 0.0676
91 | U4A A9G G73U C77G G86U | ≤ 0.026
92 | U16G U21G | 1.1
93 | U20G U71G | ≤ 0.026
94 | U16G U76G G86C | ≤ 0.026
95 | G67C C83A | ≤ 0.026
96 | C5U C29U C34U A87C | ≤ 0.026

Row | Variant | nonsense suppression
97 | A33G A87U G88U | ≤ 0.026
98 | G28A G78C | 0.0938
99 | C29G U55A | ≤ 0.026
100 | U16C A60G G86C | ≤ 0.026
101 | G28A A31G G73C | ≤ 0.026
102 | C12U G88U | 0.0717
103 | U17G A54C | 0.64
104 | C1U G26A | ≤ 0.026
105 | A24C G85U | 0.258
106 | A14U U57G | ≤ 0.026
107 | U20C G28A | 0.192
108 | A23U G67A | ≤ 0.026
109 | G6A U55A | ≤ 0.026
110 | C3A U35C | ≤ 0.026
111 | U4C U63G | 0.0946
112 | G67A C75A C79A | 0.203
113 | U63G G78U | 0.0445
114 | A30C U55A | ≤ 0.026
115 | G66A U76C C81U | ≤ 0.026
116 | U17G G19U | 1.05
117 | A9U U17C | 0.128
118 | G25C A31C G73A | ≤ 0.026
119 | C11U C27G A74G | ≤ 0.026
120 | G61A C75U | 0.923

Row | Variant | nonsense suppression
121 | A9G A30U U58A | 0.23
122 | C29A G65C U71G | ≤ 0.026
123 | C3G G7A C56G C79G | 0.783
124 | C3A U20A G28A | ≤ 0.026
125 | U55A G67U | ≤ 0.026
126 | A54U C81A | ≤ 0.026
127 | A24C A30U A54C U58G C75A | 0.783
128 | C27U U58A G59A | ≤ 0.026
129 | G6A A23G G25C U63C C80G | ≤ 0.026
130 | G26U G65C U71A G78U | ≤ 0.026
131 | C1U U20A G73C | 0.722
132 | C1A U2G G19A G32C A89G | ≤ 0.026
133 | U2C C80A | ≤ 0.026
134 | A9G C81U | 0.028
135 | U4A G19U | ≤ 0.026
136 | U70C G86A | ≤ 0.026
137 | U21A G28C | 0.495
138 | C56U A87G | ≤ 0.026
139 | U21A U63G G86A | ≤ 0.026
140 | C3G U4C | 0.399
141 | U2G A23G G66A | ≤ 0.026
142 | U8C A9U C34G C68U | ≤ 0.026
143 | C3G A31C C68G C77U | ≤ 0.026
144 | U55C G65A | 0.0796

Row | Variant | nonsense suppression
145 | G61A C80U | 0.232
146 | C1G C3G G25A C27U | ≤ 0.026
147 | A23G G78U | 0.0956
148 | U22G U63C | 0.868
149 | A14U C27A G78C A87C | ≤ 0.026
150 | G15A U21C C82A | ≤ 0.026
151 | C75U | 0.972
152 | C68U C83G | ≤ 0.026
153 | C27A C29A U71C C79U | ≤ 0.026
154 | G6C U20A | ≤ 0.026
155 | U21A A60G | 0.302
156 | A74G G78U | 0.0279
157 | A30G U63C | 0.205
158 | U21G A54C | 0.764
159 | U20A C75G G85U | 0.154
160 | U22A G28U A54U U70G A87C | ≤ 0.026
161 | U17C U76C | 1.09
162 | C3U U8G A54U U58G C83U | ≤ 0.026
163 | U16C A31G U57C | 0.922
164 | G15A U76C | 0.0394
165 | U4G U22G | 0.492
166 | A31G A74U | 0.029
167 | G7A G61A | ≤ 0.026
